The results in this text go back to ChEMBL document CHEMBL2384910, “Lead optimization of 5-amino-6-(2,2-dimethyl-5-oxo-4-phenylpiperazin-1-yl)-4-hydroxyhexanamides to reduce a cardiac safety issue: discovery of DS-8108b, an orally active renin inhibitor” (Bioorg Med Chem, 2013).

Molecules are shown by their SMILES. Numbering of substitutions follows the chain as printed. Activity calls are given as the source filed them. No cut-off for these calls is given here.

One may read the Cmax as the maximum level reached in the sampled fluid or tissue. A word on the IC50: it is the concentration that inhibits the measured activity by half. Broadly, the half-life is the time in which the quantity being followed falls by half. The clearance is a measure of how efficiently the substance is removed, as volume per time. A word on the AUC(0-t): it is exposure summed from dosing to a finite time, without extrapolation to infinity. Usually bioavailability stands for dose-corrected exposure relative to a reference, in per cent.

A short description of data set [1]: Cmax in cynomolgus monkey at 3 mg/kg, po by HPLC-MS/MS analysis. The format is ADME, organism-based, Macaca fascicularis. The arrangement: dose 3 mg/kg, route oral. As to conditions: in vivo. In short, it runs like this:
(§1)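 Blood sampled over 24 h, at least 7 time points; plasma levels by HPLC-MS/MS; parameters from non-compartmental analysis of concentration-time curves.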

Data set [2] is filed under the species Rattus norvegicus. Nature of the data set: Displacement of [3H]batrachotoxin from sodium channel (site 2) in Wistar rat brain at 10 uM relative to control. In kind it is tissue-based. In short, it runs like this:
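Rat brain membranes in modified Tris–HCl buffer, pH 7.4, incubated 1 h at 37 °C with 5 nM [3H]batrachotoxin plus test compound. Nonspecific binding defined with excess veratridine. Binding affinity is expressed as percent inhibition relative to vehicle control.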

Data set [3] relates to Cynomolgus monkey. The experiment in a line: Inhibition of renin in furosemide pretreated cynomolgus monkey assessed as reduction in mean arterial blood pressure at 3 mg/kg, po. As to conditions: Macaca fascicularis. The arrangement: dose 3 mg/kg. The format is functional, organism-based. Summed up: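 Conscious freely moving telemetered cynomolgus monkeys (n = 6), furosemide 5 mg/kg/day im for 3 days before dosing; fasted from morning, fed ≥8 h post-dose. Oral 1, 3, 10 mg/kg or 1% methylcellulose, crossover design; arterial pressure recorded from −3 to 24 h; hourly mean MAP; mean ± SEM.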

The subject of data set [4] is Heart. The experiment in a line: Cardiotoxicity in anesthetized New Zealand White rabbit heart assessed as prolongation of […] at 10 uM after 20 mins relative to baseline. The format is toxicity, tissue-based, Oryctolagus cuniculus. In short, it runs like this:
(§2)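 Isolated Langendorff-perfused hearts from female NZW rabbits anesthetized with thiopental 30 mg/kg iv; heart excised into chilled Krebs-Henseleit solution. After parameters stabilized, compound perfused at 10, 30 and 100 µM for 20 min; ECG changes expressed as % change from baseline.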

For data set [5], the system named is Heart. The experiment in a line: Cardiotoxicity in anesthetized New Zealand White rabbit heart assessed as prolongation of QTc interval at 10 uM after 20 mins relative to baseline. In kind it is toxicity, tissue-based, Oryctolagus cuniculus. Summed up:
as §2

Data set [6] deals with Cynomolgus monkey. Nature of the data set: Inhibition of renin in furosemide pretreated cynomolgus monkey plasma at 3 mg/kg, po. In kind it is functional, organism-based. The arrangement: dose 3 mg/kg. As to conditions: Macaca fascicularis. In short, it runs like this:
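Cynomolgus monkeys pretreated with furosemide given single oral dose 1, 3 or 10 mg/kg or vehicle 1% methylcellulose. Venous blood into EDTA-2Na tubes at 1, 2, 4, 8, 24 h, chilled, centrifuged cold, plasma frozen; plasma renin activity by radioimmunoassay.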

In data set [7] the test system is Rattus norvegicus. The experiment in a line: Cardiotoxicity in Sprague-Dawley rat electrophysiology model assessed as QRS complex abnormalities at 10 mg/kg, iv by ECG analysis. The format is toxicity, organism-based. Set-up: dose 10 mg/kg, route intravenous. To be noted: in vivo. In short, it runs like this:
(§3)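 Male Sprague-Dawley rats anesthetized with inactin 100 mg/kg ip; surface lead II ECG recorded continuously. Compounds given as iv bolus via right jugular vein catheter after stabilization; QRS complex abnormality scored as no, moderate or severe change; n = 2 at 10 mg/kg.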

Data set [8] concerns Heart. Nature of the data set: Cardiotoxicity in anesthetized New Zealand White rabbit heart assessed as prolongation of heart rate at 10 uM after 20 mins relative to baseline. The format is toxicity, tissue-based, Oryctolagus cuniculus. In short, it runs like this: as §2
Data set [9] addresses T1, Renin (Homo sapiens, UniProt P00797).
T1 sequence (P00797 whole entry): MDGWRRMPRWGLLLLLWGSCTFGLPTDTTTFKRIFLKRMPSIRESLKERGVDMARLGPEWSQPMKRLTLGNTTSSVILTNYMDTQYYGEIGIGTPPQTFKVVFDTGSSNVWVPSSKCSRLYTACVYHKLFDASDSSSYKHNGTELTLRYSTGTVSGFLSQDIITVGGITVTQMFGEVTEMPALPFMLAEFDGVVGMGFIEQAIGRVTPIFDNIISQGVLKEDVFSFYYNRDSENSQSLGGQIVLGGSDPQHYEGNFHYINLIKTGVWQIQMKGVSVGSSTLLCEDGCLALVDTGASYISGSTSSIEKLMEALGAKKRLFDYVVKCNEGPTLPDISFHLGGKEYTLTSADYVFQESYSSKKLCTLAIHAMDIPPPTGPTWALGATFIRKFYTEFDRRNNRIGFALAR
Nature of the data set: Inhibition of human recombinant renin using Arg-Glu(EDANS)-Ile-His-Pro-Phe-His-Leu-Val-Ile-His-Thr-Lys (DABCYL)-Arg as substrate incubated for 10 mins prior to substrate addition measured after 90 mins by fluorescence assay. Summed up:
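Trypsin-activated recombinant human renin in 50 mM Tris-HCl pH 7.9, 100 mM NaCl, preincubated with compound 10 min at room temperature; FRET substrate Arg-Glu(EDANS)…Lys(DABCYL)-Arg added, 90 min at 37 °C.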

The nature of data set [10]: Half life in cynomolgus monkey at 3 mg/kg, po by HPLC-MS/MS analysis. In kind it is ADME, organism-based, Macaca fascicularis. Set-up: dose 3 mg/kg, route oral. To be noted: in vivo. In short, it runs like this: as §1
For data set [11], the target named is T2, Renin (Macaca fascicularis) (UniProt Q6DLS0).
T2 sequence (whole entry): T1 sequence (P00797 whole entry) with T68A, I214L, S235A
Nature of the data set: Ratio of compound IC50 to aliskiren IC50 for renin in cynomolgus monkey plasma.

Data set [12] has as its system Cynomolgus monkey. The experiment in a line: Cardiotoxicity in telemetered cynomolgus monkey assessed as ventricular fibrillation at 50 mg/kg, po. The arrangement: dose 50 mg/kg, route oral. To be noted: in vivo. In kind it is toxicity, organism-based, Macaca fascicularis, Cardiac ventricle.
In data set [13] the test system is Rattus norvegicus. The experiment in a line: Toxicity in Sprague-Dawley rat electrophysiology model assessed as mortality at 3 to 10 mg/kg, iv. In kind it is organism-based. The arrangement: dose 3-10 mg/kg, route intravenous. To be noted: in vivo.
Data set [14] concerns Heart. Nature of the data set: Cardiotoxicity in anesthetized New Zealand White rabbit heart assessed as prolongation of QRS width at 10 uM after 20 mins relative to baseline. In kind it is toxicity, tissue-based, Oryctolagus cuniculus. Summed up: as §2
Data set [15] deals with Rattus norvegicus. Nature of the data set: Cardiotoxicity in iv bolus dosed Sprague-Dawley rat electrophysiology model assessed as QRS complex abnormalities. The format is toxicity, organism-based. As to conditions: in vivo. Summed up:
as §3

Data set [16] can be described thus: Clearance in cynomolgus monkey at 1 mg/kg, iv by HPLC-MS/MS analysis. The format is ADME, organism-based, Macaca fascicularis. Set-up: dose 1 mg/kg, route intravenous. As to conditions: in vivo.
A short description of data set [17]: AUC (0 to 24 hrs) in cynomolgus monkey at 3 mg/kg, po by HPLC-MS/MS analysis. The format is ADME, organism-based, Macaca fascicularis. Set-up: time < 24 hr, dose 3 mg/kg, route oral. To be noted: plasma. In short, it runs like this:
as §1

Data set [18] deals with Cynomolgus monkey. Nature of the data set: Cardiotoxicity in telemetered cynomolgus monkey assessed as ventricular tachycardia at 50 mg/kg, po. The arrangement: dose 50 mg/kg, route oral. The format is toxicity, organism-based, Macaca fascicularis, Cardiac ventricle. To be noted: in vivo.
Data set [19] in a line: Oral bioavailability in cynomolgus monkey at 3 mg/kg by HPLC-MS/MS analysis. To be noted: in vivo. The format is ADME, organism-based, Macaca fascicularis. In short, it runs like this:
as §1

The nature of data set [20]: Volume of distribution at steady state in cynomolgus monkey at 1 mg/kg, iv by HPLC-MS/MS analysis. The format is ADME, organism-based, Macaca fascicularis. Set-up: dose 1 mg/kg, route intravenous. To be noted: in vivo, read-out: Vdss.
The subject of data set [21] is Heart. Nature of the data set: Cardiotoxicity in anesthetized New Zealand White rabbit heart assessed as ventricular tachycardia and ventricular fibrillation at 30 uM after 20 mins. The format is toxicity, tissue-based, Oryctolagus cuniculus. In short, it runs like this:
as §2

The target in data set [22] is T3, Renin (Macaca fascicularis, UniProt Q6DLS0).
T3 sequence (Q6DLS0 whole entry): T1 sequence (P00797 whole entry) with T68A, I214L, S235A
The experiment in a line: Inhibition of renin in cynomolgus monkey plasma after 1 hr by RIA. In short, it runs like this:
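Pooled mixed-gender EDTA cynomolgus monkey plasma with pH adjusting solution and Inhibitor A, compound in 1% DMSO final, incubated 1 h at 37 °C. Angiotensin I by competitive RIA; uninhibited and 4 °C controls define % inhibition; IC50 from four-parameter fit; ratio is compound IC50 over aliskiren IC50 in same plasma batch; ≥2 replicates.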

The molecule `CC(C)[C@H](C[C@H](O)[C@@H](N)CN1CC(=O)N(c2ccccc2Cl)CC1(C)C)C(=O)NCC(C)(C)C.O=C(O)/C=C/C(=O)O` registered a Cmax in data set [1] of 111 ng/mL. The Activity in the data set listed under Rattus norvegicus [2] was 87%; with Heart [4], 68.9%; with Heart [5], -1.5%; with Rattus norvegicus [7], “Toxic”; in the data set on Heart [8], -4.6%; with Cynomolgus monkey [12], “Toxic”. Moreover, the Activity result is “Toxic” with Rattus norvegicus [13]; 15.6% in the data set with Heart [14]; “Dose-dependent effect” in the data set on Rattus norvegicus [15]; “Toxic” in the data set with Cynomolgus monkey [18]; “Toxic” in the data set with Heart [21]. The inhibition result with Cynomolgus monkey [3] and with Cynomolgus monkey [6] was “Active” in each case. For the same molecule, the results for the IC50 at Renin [9] and against Renin [22] were 1 nM and 3 nM, respectively. This molecule also gave a half-life in data set [10] of 15.3 h. Besides, in [11], the Ratio IC50 stood at 0.5. Also, the clearance in data set [16] came out at 28.4 mL/min/kg. In [17], this molecule registered an AUC(0-t) at 24 h of 460 ng·h/mL. In data set [19], this molecule yielded a bioavailability of 26.4%. Also, the Vd in data set [20] is 23.5 L/kg.
